# Assay results collected from several papers.
# Each line is one published result; the experiments were not run side by side.
Structure (SMILES),tested on,test,test system,setting,endpoint,value
Cc1ncsc1-c1ccc(CNC(=O)[C@@H]2C[C@@H](O)CN2C(=O)[C@@H](NC(=O)CCCCCCCCCCNC(=O)O[C@H]2C[C@@H](C)C=C3C=C[C@H](C)[C@H](CC[C@@H]4C[C@@H](O)CC(=O)O4)[C@H]32)C(C)(C)C)cc1,,metabolic stability,"mouse, liver microsomes","1 µM, 5 min, pH 7.4",compound remaining,41.2%
N=C(N)c1ccc(OCCSCCOc2ccc(C(=N)N)cc2)cc1,,haemolysis,sheep,"200 µg/mL, 20 h",haemolysis,0%
CC(=O)Nc1nnc(N2CCN([C@@H](C)c3ccc4c(c3)OCO4)CC2)s1,,,"dog, plasma",1 µM,fraction unbound,0.125
Nc1ncnc2c1ncn2[C@@H]1C=C[C@@]2(CO)C[C@@H]12,MT4,"cell growth or viability, MTT",,5 days,CC50,> 100 µg/mL
Cc1ccnc2c1NC(=O)c1cccnc1N2C1CC1,MT4,"cell growth or viability, MTT",,5 days,CC50,0.82 µg/mL
N=C(N)c1ccc(OCCCCCCCOc2ccc(C(=N)N)cc2)cc1,,haemolysis,sheep,"200 µg/mL, 20 h",haemolysis,9.2%
CON=C(N)c1ccc(-c2ccc(-c3ccc(C(N)=NOC)cc3)o2)cc1,"Cytochrome P450 2J2 (CYP2J2, Homo sapiens, UniProt P51589)","enzyme activity, substrate",,,Km,0.9 µM
COc1cc(/C=C/C(=O)OCCCc2ccc(O[C@H](COC(=O)/C=C/c3ccc(O)c(OC)c3)[C@@H](OC)c3ccc(O)c(OC)c3)c(OC)c2)ccc1O,MT4,cell growth or viability,,72 h,CC50,> 10 µM
N=C(N)c1ccc(OCc2ccc(COc3ccc(C(=N)N)cc3)cc2)cc1,,haemolysis,sheep,"200 µg/mL, 20 h",haemolysis,0.4%
O=c1ccn([C@@H]2C=C[C@@]3(CO)C[C@@H]23)c(=O)[nH]1,MT4,"cell growth or viability, MTT",,5 days,CC50,> 100 µg/mL
C[C@H](Cn1cnc2c(N)ncnc21)OCP(=O)(O)O,MT4,"cell growth or viability, MTT",,5 days,CC50,6.73 µg/mL
COc1cccc2c1C(=O)c1c(O)c3c(c(O)c1C2=O)C[C@@](O)(C(=O)CO)C[C@@H]3O[C@H]1C[C@H](N)[C@H](O)[C@H](C)O1,BJ,cell growth or viability,,,IC50,0.1 µM
Cc1ccc2c(c1)nc(/C=C/c1cccc3cccnc13)n2-c1ccccc1,,metabolic stability,"rat, liver microsomes","1.5 µM, 45 min",compound remaining,17.8%
N=C(N)c1ccccc1OCc1cccc(COc2ccccc2C(=N)N)c1,,haemolysis,sheep,"200 µg/mL, 1 h",haemolysis,0%
C=C(CCO)Cn1cnc2c(=O)[nH]c(N)nc21,MT4,"cell growth or viability, MTT",,7 days,CC50,> 100 µM
